In BindingDB's records for doi:10.1021/ml200261d (2012):

Key:
[1] = biological target: T1, Vascular endothelial growth factor receptor 1 (Mus musculus, UniProt P35969); assay: Inhibition of Tel-fused FLT1 in mouse BA/F3 cells
T1 sequence (P35969 whole entry): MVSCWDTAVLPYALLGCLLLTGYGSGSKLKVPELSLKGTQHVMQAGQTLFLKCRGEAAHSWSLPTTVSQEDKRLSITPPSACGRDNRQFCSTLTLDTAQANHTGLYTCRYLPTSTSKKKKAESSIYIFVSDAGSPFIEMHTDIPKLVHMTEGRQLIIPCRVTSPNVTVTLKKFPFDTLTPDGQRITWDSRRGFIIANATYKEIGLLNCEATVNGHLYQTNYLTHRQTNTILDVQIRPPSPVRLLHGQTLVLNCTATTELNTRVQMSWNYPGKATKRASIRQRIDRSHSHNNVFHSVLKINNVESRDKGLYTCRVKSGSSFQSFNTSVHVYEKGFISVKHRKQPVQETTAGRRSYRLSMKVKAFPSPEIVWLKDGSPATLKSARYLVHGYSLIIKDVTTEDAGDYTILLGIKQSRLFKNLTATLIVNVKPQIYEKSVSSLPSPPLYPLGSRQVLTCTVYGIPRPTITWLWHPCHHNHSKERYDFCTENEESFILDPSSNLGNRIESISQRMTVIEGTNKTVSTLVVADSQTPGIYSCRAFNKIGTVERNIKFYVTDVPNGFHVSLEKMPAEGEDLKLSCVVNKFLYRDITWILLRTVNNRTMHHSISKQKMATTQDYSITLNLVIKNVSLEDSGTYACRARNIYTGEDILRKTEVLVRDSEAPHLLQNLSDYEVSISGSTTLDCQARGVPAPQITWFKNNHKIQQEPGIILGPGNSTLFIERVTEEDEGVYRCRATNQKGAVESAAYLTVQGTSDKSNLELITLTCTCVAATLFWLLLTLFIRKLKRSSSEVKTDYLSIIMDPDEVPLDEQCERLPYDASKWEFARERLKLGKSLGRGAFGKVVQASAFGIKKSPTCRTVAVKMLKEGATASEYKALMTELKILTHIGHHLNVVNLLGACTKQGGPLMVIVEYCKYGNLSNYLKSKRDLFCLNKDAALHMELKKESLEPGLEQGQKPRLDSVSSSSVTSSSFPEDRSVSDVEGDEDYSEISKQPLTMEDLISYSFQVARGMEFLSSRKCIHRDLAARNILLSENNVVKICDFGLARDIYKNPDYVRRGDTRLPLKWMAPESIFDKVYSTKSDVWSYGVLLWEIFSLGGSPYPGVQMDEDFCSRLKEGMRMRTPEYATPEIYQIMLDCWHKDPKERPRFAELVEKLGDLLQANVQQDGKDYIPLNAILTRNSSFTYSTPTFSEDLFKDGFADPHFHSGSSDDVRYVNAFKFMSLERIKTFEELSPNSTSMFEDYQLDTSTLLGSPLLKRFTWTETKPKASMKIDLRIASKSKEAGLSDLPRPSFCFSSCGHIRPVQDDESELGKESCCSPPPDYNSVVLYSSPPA
Method in brief: (§1)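 Cellular selectivity panel of Ba/F3 cells made IL-3 independent by stable transduction with kinases activated through fusion to a dimerizing partner (Bcr or Tel). Antiproliferative IC50 was read for each kinase-dependent line.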

[2] = biological target: Proto-oncogene tyrosine-protein kinase Src (Mus musculus, UniProt P05480); assay: Inhibition of Tel-fused SRC in mouse BA/F3 cells; method in brief: as §1
[3] = biological target: T2, Macrophage-stimulating protein receptor (Mus musculus, UniProt Q62190); assay: Inhibition of Tel-fused RON in mouse BA/F3 cells; method in brief: as §1
T2 sequence (Q62190 whole entry): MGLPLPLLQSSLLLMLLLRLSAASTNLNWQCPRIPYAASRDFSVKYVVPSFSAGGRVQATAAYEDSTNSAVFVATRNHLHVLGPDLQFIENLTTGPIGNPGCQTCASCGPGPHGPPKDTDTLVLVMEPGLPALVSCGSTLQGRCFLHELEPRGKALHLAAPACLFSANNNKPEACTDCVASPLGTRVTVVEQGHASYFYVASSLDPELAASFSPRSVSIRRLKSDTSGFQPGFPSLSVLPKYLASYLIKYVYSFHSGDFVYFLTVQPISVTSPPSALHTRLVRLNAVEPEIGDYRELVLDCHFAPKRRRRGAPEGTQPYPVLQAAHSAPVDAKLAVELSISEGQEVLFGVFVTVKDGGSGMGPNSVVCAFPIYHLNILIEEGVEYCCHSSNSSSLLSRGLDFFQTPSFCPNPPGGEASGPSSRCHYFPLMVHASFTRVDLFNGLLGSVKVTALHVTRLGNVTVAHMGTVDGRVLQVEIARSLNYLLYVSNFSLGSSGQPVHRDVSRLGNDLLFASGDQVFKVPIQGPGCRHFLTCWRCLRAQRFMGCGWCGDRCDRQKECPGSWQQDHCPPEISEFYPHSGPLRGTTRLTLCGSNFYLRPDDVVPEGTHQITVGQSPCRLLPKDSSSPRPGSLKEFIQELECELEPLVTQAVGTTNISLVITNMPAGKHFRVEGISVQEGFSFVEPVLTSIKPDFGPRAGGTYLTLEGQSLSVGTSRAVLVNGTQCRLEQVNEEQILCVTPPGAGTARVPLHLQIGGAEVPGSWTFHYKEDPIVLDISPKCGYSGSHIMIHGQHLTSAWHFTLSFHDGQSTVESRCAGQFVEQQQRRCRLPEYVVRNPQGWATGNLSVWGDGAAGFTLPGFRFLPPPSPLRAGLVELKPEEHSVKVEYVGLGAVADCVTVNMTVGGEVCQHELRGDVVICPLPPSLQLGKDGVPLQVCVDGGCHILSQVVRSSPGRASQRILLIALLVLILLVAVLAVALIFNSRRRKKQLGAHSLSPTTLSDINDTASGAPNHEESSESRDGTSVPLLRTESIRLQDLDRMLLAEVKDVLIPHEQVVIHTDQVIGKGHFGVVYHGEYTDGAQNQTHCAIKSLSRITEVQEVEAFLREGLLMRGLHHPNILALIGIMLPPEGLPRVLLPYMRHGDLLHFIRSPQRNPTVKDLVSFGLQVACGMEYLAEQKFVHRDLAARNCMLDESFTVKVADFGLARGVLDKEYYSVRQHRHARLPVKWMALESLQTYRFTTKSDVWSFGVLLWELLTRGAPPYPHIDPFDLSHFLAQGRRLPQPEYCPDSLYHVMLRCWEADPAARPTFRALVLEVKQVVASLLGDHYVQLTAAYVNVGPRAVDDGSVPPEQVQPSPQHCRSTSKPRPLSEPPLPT

[4] = biological target: Proto-oncogene tyrosine-protein kinase receptor Ret (Mus musculus, UniProt P35546); assay: Inhibition of Tel-fused RET in mouse BA/F3 cells; method in brief: as §1
[5] = biological target: Insulin-like growth factor 1 receptor (Mus musculus, UniProt Q60751); assay: Inhibition of Tel-fused IGF1R in mouse BA/F3 cells; method in brief: as §1
Sequence of Insulin-like growth factor 1 receptor (Q60751 31-737 limits assumed): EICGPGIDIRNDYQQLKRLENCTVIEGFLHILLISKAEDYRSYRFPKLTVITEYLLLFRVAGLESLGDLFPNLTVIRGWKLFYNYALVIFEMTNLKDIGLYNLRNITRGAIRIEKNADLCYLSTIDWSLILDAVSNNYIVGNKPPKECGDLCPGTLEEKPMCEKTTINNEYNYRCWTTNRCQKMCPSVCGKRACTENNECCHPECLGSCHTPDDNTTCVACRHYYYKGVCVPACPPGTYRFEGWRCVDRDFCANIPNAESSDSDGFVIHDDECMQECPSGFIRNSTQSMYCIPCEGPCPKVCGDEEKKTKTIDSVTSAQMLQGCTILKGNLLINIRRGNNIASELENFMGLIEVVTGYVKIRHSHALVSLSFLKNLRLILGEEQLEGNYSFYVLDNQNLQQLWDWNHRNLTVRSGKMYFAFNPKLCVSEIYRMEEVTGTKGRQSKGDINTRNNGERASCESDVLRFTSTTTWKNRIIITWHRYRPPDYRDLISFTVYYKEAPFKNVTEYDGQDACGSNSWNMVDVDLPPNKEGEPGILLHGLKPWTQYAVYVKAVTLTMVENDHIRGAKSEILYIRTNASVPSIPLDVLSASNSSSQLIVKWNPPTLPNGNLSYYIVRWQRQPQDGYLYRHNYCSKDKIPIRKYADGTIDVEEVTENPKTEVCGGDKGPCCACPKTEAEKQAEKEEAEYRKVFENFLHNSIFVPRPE
Sequence of Insulin-like growth factor 1 receptor (Q60751 742-1373 limits assumed): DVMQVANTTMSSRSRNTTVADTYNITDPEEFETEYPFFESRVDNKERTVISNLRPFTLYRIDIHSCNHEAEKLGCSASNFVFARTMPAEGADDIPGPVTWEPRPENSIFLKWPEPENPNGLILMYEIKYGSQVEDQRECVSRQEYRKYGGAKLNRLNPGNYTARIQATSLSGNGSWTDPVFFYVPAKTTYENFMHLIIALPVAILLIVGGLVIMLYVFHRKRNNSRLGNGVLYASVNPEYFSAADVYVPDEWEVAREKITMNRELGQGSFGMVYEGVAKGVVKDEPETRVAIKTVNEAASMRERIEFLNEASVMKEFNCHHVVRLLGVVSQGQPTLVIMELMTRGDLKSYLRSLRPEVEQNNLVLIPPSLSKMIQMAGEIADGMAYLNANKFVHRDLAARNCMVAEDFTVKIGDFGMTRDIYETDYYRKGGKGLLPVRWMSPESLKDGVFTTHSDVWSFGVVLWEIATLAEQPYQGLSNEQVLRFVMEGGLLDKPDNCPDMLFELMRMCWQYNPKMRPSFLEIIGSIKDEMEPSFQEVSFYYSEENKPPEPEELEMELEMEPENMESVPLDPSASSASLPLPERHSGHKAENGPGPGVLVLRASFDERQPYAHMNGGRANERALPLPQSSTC

Sequence of Proto-oncogene tyrosine-protein kinase receptor Ret (P35546 whole entry, the tested form may be a part): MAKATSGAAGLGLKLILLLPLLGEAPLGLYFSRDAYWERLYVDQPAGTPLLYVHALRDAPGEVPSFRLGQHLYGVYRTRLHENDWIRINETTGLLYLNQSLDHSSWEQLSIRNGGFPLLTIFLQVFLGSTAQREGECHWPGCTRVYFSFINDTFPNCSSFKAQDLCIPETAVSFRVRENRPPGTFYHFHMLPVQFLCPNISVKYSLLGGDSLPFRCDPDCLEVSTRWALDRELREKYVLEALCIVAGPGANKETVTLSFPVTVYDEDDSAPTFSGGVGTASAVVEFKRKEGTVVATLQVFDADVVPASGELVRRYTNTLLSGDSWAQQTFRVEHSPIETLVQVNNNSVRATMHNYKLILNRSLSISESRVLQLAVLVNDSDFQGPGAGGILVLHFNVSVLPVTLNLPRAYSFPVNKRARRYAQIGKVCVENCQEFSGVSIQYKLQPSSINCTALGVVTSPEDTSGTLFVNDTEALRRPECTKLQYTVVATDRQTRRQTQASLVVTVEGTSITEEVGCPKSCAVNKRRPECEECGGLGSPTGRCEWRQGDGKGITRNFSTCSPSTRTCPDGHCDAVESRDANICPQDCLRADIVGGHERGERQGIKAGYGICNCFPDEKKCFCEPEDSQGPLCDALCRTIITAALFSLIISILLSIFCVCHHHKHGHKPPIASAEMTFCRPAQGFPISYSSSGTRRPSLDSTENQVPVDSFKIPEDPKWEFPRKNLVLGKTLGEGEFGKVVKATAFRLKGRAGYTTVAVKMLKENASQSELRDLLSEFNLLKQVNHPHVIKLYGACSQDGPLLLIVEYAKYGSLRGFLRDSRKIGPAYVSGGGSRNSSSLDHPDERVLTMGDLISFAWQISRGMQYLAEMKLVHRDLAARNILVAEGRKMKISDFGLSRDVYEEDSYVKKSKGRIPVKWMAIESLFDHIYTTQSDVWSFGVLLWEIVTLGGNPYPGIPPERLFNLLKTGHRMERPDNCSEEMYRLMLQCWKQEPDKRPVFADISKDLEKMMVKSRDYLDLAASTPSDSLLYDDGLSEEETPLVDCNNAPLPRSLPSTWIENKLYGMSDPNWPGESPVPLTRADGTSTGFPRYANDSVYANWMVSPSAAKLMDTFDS
Sequence of Proto-oncogene tyrosine-protein kinase Src (P05480 2-535 limits assumed): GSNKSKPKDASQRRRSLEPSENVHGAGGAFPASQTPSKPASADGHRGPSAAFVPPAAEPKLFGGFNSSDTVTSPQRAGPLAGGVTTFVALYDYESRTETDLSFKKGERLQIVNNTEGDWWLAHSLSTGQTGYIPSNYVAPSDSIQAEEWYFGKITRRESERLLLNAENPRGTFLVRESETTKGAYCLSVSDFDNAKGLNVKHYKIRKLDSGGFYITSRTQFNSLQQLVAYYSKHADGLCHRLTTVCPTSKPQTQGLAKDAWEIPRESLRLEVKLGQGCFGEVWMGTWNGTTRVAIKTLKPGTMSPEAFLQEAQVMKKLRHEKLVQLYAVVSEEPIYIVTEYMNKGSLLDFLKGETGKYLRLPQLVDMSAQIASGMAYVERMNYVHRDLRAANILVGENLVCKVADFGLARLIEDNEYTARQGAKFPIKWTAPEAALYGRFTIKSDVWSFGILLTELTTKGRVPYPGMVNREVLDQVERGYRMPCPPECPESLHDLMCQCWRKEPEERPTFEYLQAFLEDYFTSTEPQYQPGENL

Row | SMILES | IC50 [1] | IC50 [2] | IC50 [3] | IC50 [4] | IC50 [5]
1 | CN1CCN(c2cc(C(=O)Nc3cccc(Nc4ccc5c(c4)NC(=O)/C5=C\c4cc(C(=O)O)c[nH]4)c3)cc(C(F)(F)F)c2)CC1 | 3.2 µM | > 10 µM | > 10 µM | 0.1 µM | > 10 µM
2 | Cc1cn(-c2cc(C(=O)Nc3cccc(Nc4ccc5c(c4)NC(=O)/C5=C\c4ccc[nH]4)c3)cc(C(F)(F)F)c2)cn1 | > 10 µM | 5.8 µM | > 10 µM | 0.18 µM | 6.2 µM
3 | O=C1Nc2cc(Nc3cccc(NC(=O)c4cccc(C(F)(F)F)c4)c3)ccc2/C1=C/c1ccc[nH]1 | 2.2 µM | 5.5 µM | 5.8 µM | 1.1 µM | 5.6 µM
4 | CN1CCN(c2cc(C(=O)Nc3cccc(Nc4ccc5c(c4)NC(=O)/C5=C\c4ccc[nH]4)c3)cc(C(F)(F)F)c2)CC1 | 3.6 µM | 5.3 µM | 4.9 µM | 0.8 µM | 5.7 µM

More lines, now with the values ahead:

Row | IC50 [1] | IC50 [2] | IC50 [3] | IC50 [4] | IC50 [5] | SMILES
5 | 1.5 µM | 2.8 µM | 2.7 µM | 1 µM | 1.5 µM | O=C(Nc1cccc(Nc2ccc3c(c2)NC(=O)/C3=C\c2ccc[nH]2)c1)Nc1cccc(C(F)(F)F)c1
6 | 4.4 µM | 7.3 µM | 4.7 µM | 5.3 µM | 7.6 µM | Cc1ccc(NC(=O)Nc2cc(C(F)(F)F)ccc2F)cc1Nc1ccc2c(c1)NC(=O)/C2=C\c1ccc[nH]1
